Measured values: ChEMBL document CHEMBL4513216, “Probing the Open Global Health Chemical Diversity Library for Multistage-Active Starting Points for Next-Generation Antimalarials” (ACS Infect Dis, 2020)

Assay: Toxicity liver stage against HepG2, at 10uM
Format: cell-based
Parameters: test concentration 10 uM, cell line HepG2-A16-CD81EGFP
Settings: human, HepG2-A16-CD81EGFP cells; read-out: INHIBITION
In short: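 Uninfected HepG2-A16-CD81EGFP cells, 3 × 10^3 per well, 1536-well, plated on prespotted compound at 10 μM final, parasite-free screening media added to match infected plates; puromycin 10 μM positive, DMSO 0.5% negative; run in parallel with 48 h PbLuc assay at 37 °C, 5% CO2; viability by CellTiter-Glo luminescence, normalized to controls.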

CCNC(=O)N1C[C@@H]2OCC(=O)N(CC3CCCCC3)[C@@H]2C1
cytotoxicity at 10 µM: -4.04%

Cc1cccc(CN2C[C@@H](F)[C@@H](OCc3nc4ccccc4[nH]3)C2)n1
cytotoxicity at 10 µM: 8.01%

CCn1nccc1C(=O)Nc1nc(C)c(C(C)=O)s1
cytotoxicity at 10 µM: 1.28%

O=C(Cc1cccs1)N1CC(c2nc(-c3cnccn3)no2)C1
cytotoxicity at 10 µM: -0.921%

O=C(Cc1ccccc1Cl)Nc1cc(N2CCCC2)ncn1
cytotoxicity at 10 µM: -2.46%

CC(=O)N1CCN(c2cc(-n3cccc3)ncn2)CC1
cytotoxicity at 10 µM: -2%

O=C1CCC2(CCCN(C(=O)c3cccs3)C2)N1 (stereo not drawn)
cytotoxicity at 10 µM: 6.88%

CN(C)CCN1C(=O)CCC12CCN(C(=O)CC1CC1)CC2
cytotoxicity at 10 µM: 3.35%

CC(C)NC(=O)N1CCCn2cnc(CN3CCCC3=O)c2C1
cytotoxicity at 10 µM: 17.4%

O=C(CCc1ccccc1)NCC1CCN(Cc2ccsc2)CC1
cytotoxicity at 10 µM: 5.27%

COc1ccc(F)cc1S(=O)(=O)NCC(c1cccn1C)N(C)C (stereo not drawn)
cytotoxicity at 10 µM: -20.7%

O=S(=O)(Nc1cnn(C2CCOCC2)c1)c1ccc2c(c1)CCO2
cytotoxicity at 10 µM: 5.42%

CN1C(=O)C[C@@H]2[C@@H]1CCN2C(=O)c1ccc[nH]1
cytotoxicity at 10 µM: -14.8%

CCn1nnc(NCc2cc(Cl)cc(Cl)c2OC)n1
cytotoxicity at 10 µM: 13.6%

CCCc1noc(C2CCCCN2C(=O)C2CCCC2)n1 (stereo not drawn)
cytotoxicity at 10 µM: -35.8%

O=C(c1cc(-c2ccco2)cs1)N1CCCC1
cytotoxicity at 10 µM: 11%

CN1CCC(CCc2ccnc(Nc3cnccn3)c2)CC1
cytotoxicity at 10 µM: -12.6%

Cn1cccc1C(=O)N1CCCCC1c1ccn2ccnc2n1 (stereo not drawn)
cytotoxicity at 10 µM: -28.2%

COCc1nc(C2CCN(Cc3nccn3C)CC2)no1
cytotoxicity at 10 µM: -14.2%

CCn1cc(CN2C[C@@H]3CCCN3C[C@H]2CCSC)c(C)n1
cytotoxicity at 10 µM: -15.3%

COc1ccc(CN2CCc3c(nc(-c4ccccn4)[nH]c3=O)C2)cc1
cytotoxicity at 10 µM: -15.9%

COc1ccccc1CC(=O)N1CC[C@H](O)[C@]2(CCCO2)C1
cytotoxicity at 10 µM: -6.75%

COc1ccc(SC(C)C(=O)N2CCC(C(=O)N3CCCC3)CC2)cc1 (stereo not drawn)
cytotoxicity at 10 µM: 1.03%

CCc1ccccc1CNC(=O)CNC(=O)C(C)(C)C
cytotoxicity at 10 µM: 2.29%

Cc1cnn(CCNCc2nccn2Cc2ccccc2)c1
cytotoxicity at 10 µM: 5.91%

Cc1cc(C)nc(NC2CCc3nc(C)nn3C2)n1 (stereo not drawn)
cytotoxicity at 10 µM: 14.3%

CN(C)C(=O)CCNC(=O)Nc1sc2ccccc2c1Cl
cytotoxicity at 10 µM: 6.14%

O=C(c1cc(C2CCCC2)no1)N1CC(O)C1
cytotoxicity at 10 µM: -1.57%

Cc1nc(CNCc2ccc(N3CCC(CO)CC3)nc2)cs1
cytotoxicity at 10 µM: 1.58%

Cc1nn(C)c(C)c1C1CCCN1c1ncnc2c1CCC2 (stereo not drawn)
cytotoxicity at 10 µM: 13.1%

O=C1CCN(C(=O)NCCCc2ccc(Cl)cc2Cl)CCN1
cytotoxicity at 10 µM: -2.37%

CCCc1nc(C)c(C(=O)NCc2ccc(C)n2C)s1
cytotoxicity at 10 µM: 16.5%

Cc1ccoc1C(=O)NC(CC(C)C)C(=O)N1CCC(CO)CC1 (stereo not drawn)
cytotoxicity at 10 µM: 0.794%

CC(C)C(C(=O)NC1CCOCC1)n1cnc2cc(F)c(F)cc21 (stereo not drawn)
cytotoxicity at 10 µM: -2.75%

COCCn1cc(C(=O)N2CCCC2c2ccncc2)c2ccccc21 (stereo not drawn)
cytotoxicity at 10 µM: 10.7%

CC(C)(CNC(=O)Nc1nccs1)N1CCOCC1
cytotoxicity at 10 µM: -9.47%

CS(=O)(=O)NC1CCN(c2cccc(F)c2C#N)CC1
cytotoxicity at 10 µM: -3.6%

OCC(O)CSCc1nnc(-c2cccc(F)c2)o1 (stereo not drawn)
cytotoxicity at 10 µM: 15.4%

COc1cccc(CNc2nc(C)cc(C)n2)c1OC
cytotoxicity at 10 µM: -6.44%

Cc1cccc(COc2ccccc2C(=O)N2CCC(C(N)=O)CC2)c1
cytotoxicity at 10 µM: -7.08%

N#CC(NC(=O)CS(=O)(=O)C1CCCC1)c1ccc(F)cc1F (stereo not drawn)
cytotoxicity at 10 µM: 3.56%

O=C(Cn1cc(C2CC2)nn1)NC(c1cc(F)ccc1F)C1CC1 (stereo not drawn)
cytotoxicity at 10 µM: -12.6%

CC(CC#N)N(C)Cc1ccc(F)cc1F (stereo not drawn)
cytotoxicity at 10 µM: 6.03%

COCCN(Cc1ccccc1)Cc1csc(-c2ncccn2)n1
cytotoxicity at 10 µM: 3.78%

Cc1c(C(=O)N2CCC(C(O)c3ccc(Cl)cc3)CC2)cnn1C (stereo not drawn)
cytotoxicity at 10 µM: -0.916%

Cn1nccc1CNC(=O)NC1CCN(c2ncccc2Cl)C1 (stereo not drawn)
cytotoxicity at 10 µM: 4.37%

Cc1nc2n(n1)CCN(S(=O)(=O)c1ccc(OC(F)(F)F)cc1)C2
cytotoxicity at 10 µM: -5.86%

Cc1c(F)cccc1S(=O)(=O)NCC(C)(C)CC(C)O (stereo not drawn)
cytotoxicity at 10 µM: -8.29%

Cc1cc(C(C)NC(=O)c2cnc3onc(C)c3c2)c(C)o1 (stereo not drawn)
cytotoxicity at 10 µM: 6.15%

Cc1cc(C(C)(O)CNC(=O)C2(C)CCCC2)c(C)o1 (stereo not drawn)
cytotoxicity at 10 µM: -4.88%

CCNC(=O)NC(=O)CN1CCOC(c2ccc(Br)cc2)C1 (stereo not drawn)
cytotoxicity at 10 µM: 2.08%

CCn1c(C2CCCN2Cc2noc(C(C)(C)C)n2)nc2ccccc21 (stereo not drawn)
cytotoxicity at 10 µM: 3.18%

Cc1nnc(-c2cccc(C#N)c2)n1C1CCN(C(C)C)C1=O (stereo not drawn)
cytotoxicity at 10 µM: -2.4%

COCCCNC(=O)CN(C)C(=O)CN(C)c1ccc(C#N)cn1
cytotoxicity at 10 µM: -6.08%

O=C(CCNS(=O)(=O)c1ccc2c(c1)CCCC2)NCc1ccoc1
cytotoxicity at 10 µM: 5.86%

CCc1ccccc1C(=O)N1CCN(S(C)(=O)=O)[C@@H](C)C1
cytotoxicity at 10 µM: -8.72%

Cc1n[nH]c(C2CN(C(=O)c3ccco3)CCO2)n1 (stereo not drawn)
cytotoxicity at 10 µM: -14.5%

CCS(=O)(=O)N1C[C@H]2CN(CC3CC3)C(=O)[C@H]2C1
cytotoxicity at 10 µM: 0.797%

O=C(CCc1nc(-c2ccccc2)no1)N[C@H]1COC[C@@H]1N1CCCC1
cytotoxicity at 10 µM: -1.83%

COCc1cc(N2CCOCC2)n2nccc2n1
cytotoxicity at 10 µM: -1.98%

CN1CCN2CCN(Cc3cnc(NCc4ccccc4)nc3)CC2C1 (stereo not drawn)
cytotoxicity at 10 µM: -16.8%

Cc1c(C(C)N)cnn1-c1ccccn1 (stereo not drawn)
cytotoxicity at 10 µM: -3.86%

c1csc(CN(Cc2ccsc2)CC2CCCO2)n1 (stereo not drawn)
cytotoxicity at 10 µM: -1.32%

Cc1cc(C(=O)NC(C)c2nnn[nH]2)c2ccc(C)c(C)c2n1 (stereo not drawn)
cytotoxicity at 10 µM: -10.7%

OCCNc1cc(N2CCN(Cc3ccccc3)C(CCO)C2)ncn1 (stereo not drawn)
cytotoxicity at 10 µM: 6.45%

CCn1c(C)nnc1SCCNC(=O)c1sc(C(C)C)nc1C
cytotoxicity at 10 µM: -1.27%

O=C(NCc1cccnc1N1CCc2ccccc2C1)c1cnc[nH]1
cytotoxicity at 10 µM: 5.97%

CCc1ncc(CNC2CC(=O)N(CCc3cccc(Cl)c3)C2)cn1 (stereo not drawn)
cytotoxicity at 10 µM: -3.62%

O=C(CCn1cnnc1)N1CCCC(c2ncc[nH]2)C1 (stereo not drawn)
cytotoxicity at 10 µM: -9.01%

O=S(=O)(Cc1ccccc1F)NCCN1CCOCC1
cytotoxicity at 10 µM: 24.8%

COC(=O)C1CCN(C(=O)c2ccc(C)c(NS(C)(=O)=O)c2)CC1
cytotoxicity at 10 µM: 3.98%

Cc1nc(C)n(C2CCCN(C(=O)CCCc3ccccn3)C2)n1 (stereo not drawn)
cytotoxicity at 10 µM: -0.586%

CN(Cc1ccncc1)C(=O)[C@H]1CSCN1C(=O)OC(C)(C)C
cytotoxicity at 10 µM: -9.65%

CC(=O)N1CCC(C(=O)NCc2cc[nH]n2)(c2ccccc2)CC1
cytotoxicity at 10 µM: -0.037%

CC(=O)N(Cc1noc(C2CC2)n1)C1CCN(CC(=O)NC2CC2)C1 (stereo not drawn)
cytotoxicity at 10 µM: -3.67%

COc1ccc(Cl)cc1NCC(=O)NCc1cccnc1OC
cytotoxicity at 10 µM: -10.3%

CCNC(=O)NC(=O)CNC(C)(C)c1ccc2c(c1)OCO2
cytotoxicity at 10 µM: -8.58%

CC(C)CCN(CCC(C)C)Cc1nc2c(cnn2C)c(=O)[nH]1
cytotoxicity at 10 µM: -5.57%

CCc1nc(CN(C(C)=O)C2CCN(Cc3ccccc3F)C2)no1 (stereo not drawn)
cytotoxicity at 10 µM: -12.3%

COc1ccc(C2=CCN(C(=O)CN(C)S(C)(=O)=O)CC2)cc1
cytotoxicity at 10 µM: -3.99%

CCN(CC1CCCO1)C(=O)Nc1cc(C)ccc1S(C)(=O)=O (stereo not drawn)
cytotoxicity at 10 µM: -12.5%

CCC(O)CN1CCN(C(=O)c2cccc(CC#N)c2)CC1 (stereo not drawn)
cytotoxicity at 10 µM: -11.6%

CCc1nnc(CN2CCN(CC(O)c3ccccc3)CC2)o1 (stereo not drawn)
cytotoxicity at 10 µM: -12.3%

CC(C)c1noc(CCC(=O)NC2CCS(=O)(=O)C2)n1 (stereo not drawn)
cytotoxicity at 10 µM: -15.6%

Cc1cnn(CC2CN(Cc3noc(C4CC4)n3)CCO2)c1 (stereo not drawn)
cytotoxicity at 10 µM: -11.4%

c1cnn(CC2CN(Cc3nc(C4CC4)no3)CCO2)c1 (stereo not drawn)
cytotoxicity at 10 µM: -27.6%

c1ccc(OCCN2CCc3c(ncn3C3CC3)C2)cc1
cytotoxicity at 10 µM: -10.3%

O=S(=O)(CCN1CCc2c(ncn2C2CC2)C1)c1ccccc1
cytotoxicity at 10 µM: -14.5%

COc1ncccc1CNC(=O)NC(C)Cn1cccn1 (stereo not drawn)
cytotoxicity at 10 µM: -12.5%

COc1ccc(C(=O)N2CCCS2(=O)=O)cc1
cytotoxicity at 10 µM: -1.88%

CCc1nccn1C1CCCN(C(=O)c2c(C)nsc2NC)C1 (stereo not drawn)
cytotoxicity at 10 µM: -5.86%

Cn1ccnc1CN1CCCN(C(=O)COC2CCCC2)CC1
cytotoxicity at 10 µM: -18.1%

CC(C(=O)NCc1ccc(N2CCCCCC2)nc1)S(C)(=O)=O (stereo not drawn)
cytotoxicity at 10 µM: -11.9%

CSCc1ccc(CNC2CCCN(c3ccc(C)nn3)C2)o1 (stereo not drawn)
cytotoxicity at 10 µM: -13.2%

COc1ccc(C(=O)N2CCC(Nc3cccnn3)CC2)cn1
cytotoxicity at 10 µM: 4.07%

Cc1cc(CN(C)C(=O)NC2CCN(S(C)(=O)=O)CC2)no1
cytotoxicity at 10 µM: 3.25%

CC(O)CN1CCN(C(=O)c2ccn(-c3cccc(Cl)c3)n2)CC1 (stereo not drawn)
cytotoxicity at 10 µM: -6.8%

CC(NC(=O)N1CCN(CCc2ccccc2)CC1)c1nncn1C (stereo not drawn)
cytotoxicity at 10 µM: 0.0722%

COc1ccccc1C(=O)N(C)Cc1ncc(C)c(OC)c1C
cytotoxicity at 10 µM: 5.37%

Nc1cccnc1N1CCCCCC1
cytotoxicity at 10 µM: 4.45%

COc1ccc(CN2CCC(c3cc(O)nc(C)n3)C2)c(OC)c1 (stereo not drawn)
cytotoxicity at 10 µM: -5.77%

Cn1cc(C(=O)NCc2cn3c(n2)CN(CC2CCOC2)CC3)cn1 (stereo not drawn)
cytotoxicity at 10 µM: 5.22%

CN(C)C(=O)[C@@H]1CCO[C@@H]2CCN(Cc3ccccc3)C[C@@H]21
cytotoxicity at 10 µM: -12.1%

O=C1CC2(CCN(Cc3ccncc3)C2)CN1c1cccc(F)c1 (stereo not drawn)
cytotoxicity at 10 µM: -152%

O=C1N(c2cncnc2)CCC12CCCN(Cc1ccccn1)C2 (stereo not drawn)
cytotoxicity at 10 µM: -9.35%

Cc1ccc(-c2cnc3n2CCN(C)C32CCN(CC3CC3)CC2)cc1
cytotoxicity at 10 µM: 11%

COCCn1cc2c(n1)C(CNCc1ccco1)OCC2 (stereo not drawn)
cytotoxicity at 10 µM: -11.9%

CC(C)N1CCC2(CCCN(c3nccc(C(F)(F)F)n3)C2)CC1
cytotoxicity at 10 µM: 10.9%

CC(C)n1nc(Cn2cccn2)c2c1CN(C1CCOC1)C2 (stereo not drawn)
cytotoxicity at 10 µM: 6.95%

O=S(=O)(c1cccs1)N1CCCn2cnc(CN3CCCC3)c2C1
cytotoxicity at 10 µM: 1.14%

O=C(NCCn1nc(C2CCNC2)c2cccnc21)c1ccccc1 (stereo not drawn)
cytotoxicity at 10 µM: -23.9%

O=C1NC2(CCN(Cc3cccnc3)CC2)CC1c1cccnc1 (stereo not drawn)
cytotoxicity at 10 µM: 3.14%

CCCN1C[C@@H]2CC[C@H]1CN(c1nnc(C(C)C)s1)C2
cytotoxicity at 10 µM: -11.4%
